Measurements reported in publication PMC2778733 (Journal of the American Chemical Society, 2008).
Where two headings read alike, the source gives them in different places.

What was measured:
Siderocalin (Scn) [1] = target: T1, Siderocalin (Scn) (Homo sapiens, UniProt P80188); assay: Fluorescence quenching binding assay of Scn; conditions: for Kd: 100 nM Scn, TBS pH 7.4, 5% DMSO
Summary of the method: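 Recombinant Scn, 100 nM in TBS pH 7.4 with 32 μg/mL ubiquitin and 5% DMSO, was titrated with 2–10 equivalents of substrate. Tryptophan quenching was read at excitation 281 nm and emission 340 nm, corrected for dilution. Metal complexes were formed in situ from a DMSO ligand stock plus 1 eq. metal salt, equilibrated 1 h, and used as a 6 μM working solution. Apo ligands were prepared without metal. Kd came from a one-site nonlinear least-squares fit.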

Siderocalin (Scn) [2] = target: T1, Siderocalin (Scn); conditions: cited from earlier work
[3] = [L] = 10 μmol L^−1, [Fe^III] = 1 μmol L^−1; cited from earlier work

T1 sequence (P80188 21-198): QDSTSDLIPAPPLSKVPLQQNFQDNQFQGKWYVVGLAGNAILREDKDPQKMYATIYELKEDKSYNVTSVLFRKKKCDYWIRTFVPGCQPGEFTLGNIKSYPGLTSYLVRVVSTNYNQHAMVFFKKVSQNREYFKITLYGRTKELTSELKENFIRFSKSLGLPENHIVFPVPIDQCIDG

O=C(NCCN(CCNC(=O)c1cccc(O)c1O)CCNC(=O)c1cccc(O)c1O)c1cccc(O)c1O [trenCAM3, tren(CAM)3]
Kd (Siderocalin (Scn) [1]; V^IV complex): 1.3 ± 0.3 nM
Kd (Siderocalin (Scn) [1]; no metal (apo ligand)): 1.2 ± 0.2 nM
Kd (Siderocalin (Scn) [2]; Fe^III complex): 0.3 ± 0.1 nM

O=C(NCCN(CCNC(=O)c1cccc(O)c1O)CCNC(=O)c1cccc(=O)n1O)c1cccc(O)c1O [trenCAM2(1,2-HOPO), tren(CAM)2(1,2-HOPO)]
Kd (Siderocalin (Scn) [1]; Fe^III complex): 0.8 ± 0.3 nM
Kd (Siderocalin (Scn) [1]; V^IV complex): 40 ± 9 nM
Kd (Siderocalin (Scn) [1]; no metal (apo ligand)): 1.4 ± 0.3 nM

CC(=O)N(O)CCCC[C@H](NC(=O)CC(O)(CC(=O)N[C@@H](CCCCN(O)C(C)=O)C(=O)O)C(=O)O)C(=O)O [aerobactin]
Binding by Scn in words (Siderocalin (Scn) [2]; natural siderophores): not bound

Cn1ccc(C(=O)NCCN(CCNC(=O)c2cccc(O)c2O)CCNC(=O)c2ccn(C)c(=O)c2O)c(O)c1=O [trenCAM(Me-3,2-HOPO)2, tren(CAM)(Me-3,2-HOPO)2]
Kd (Siderocalin (Scn) [1]; Fe^III complex): 150 ± 20 nM

O=C(NCCN(CCNC(=O)c1cccc(=O)n1O)CCNC(=O)c1cccc(=O)n1O)c1cccc(=O)n1O [tren(1,2-HOPO)3]
Kd (Siderocalin (Scn) [1]; Fe^III complex): > 600 nM
Kd (Siderocalin (Scn) [1]; V^IV complex): 300 ± 30 nM
Scn affinity in words (Siderocalin (Scn) [1]; apo ligand, pH 7.4): micromolar affinity range
Kd (Siderocalin (Scn) [1]; no metal (apo ligand)): 250 ± 30 nM

O=C(N[C@H]1COC(=O)[C@@H](NC(=O)c2cccc(O)c2O)COC(=O)[C@@H](NC(=O)c2cccc(O)c2O)COC1=O)c1cccc(O)c1O [enterobactin]
pM value (pM = -log[Fe^III]) [3]: 35.3
Binding by Scn in words (Siderocalin (Scn) [2]; apo siderophore): bound with high affinity
Binding by Scn in words (Siderocalin (Scn) [2]; natural siderophores): sequestered

Cn1ccc(C(=O)NCCN(CCNC(=O)c2ccn(C)c(=O)c2O)CCNC(=O)c2ccn(C)c(=O)c2O)c(O)c1=O [tren(Me-3,2-HOPO)3]
Kd (Siderocalin (Scn) [1]; Fe^III complex): > 600 nM

Cn1ccc(C(=O)NCCN(CCNC(=O)c2cccc(O)c2O)CCNC(=O)c2cccc(O)c2O)c(O)c1=O [trenCAM2(Me-3,2-HOPO), tren(CAM)2(Me-3,2-HOPO)]
Kd (Siderocalin (Scn) [1]; Fe^III complex): 120 ± 10 nM

O=C(NCCN(CCNC(=O)c1cccc(=O)n1O)CCNC(=O)c1cccc(=O)n1O)c1cccc(O)c1O [trenCAM(1,2-HOPO)2, tren(CAM)(1,2-HOPO)2]
Kd (Siderocalin (Scn) [1]; Fe^III complex): 43 ± 2 nM
Kd (Siderocalin (Scn) [1]; V^IV complex): 220 ± 70 nM
Kd (Siderocalin (Scn) [1]; no metal (apo ligand)): 140 ± 10 nM

O=C1CCC(=O)N(O)CCC(O)CNC(=O)CCC(=O)N(O)CCC(O)CN1 (centres unmarked) [alcaligin]
Binding by Scn in words (Siderocalin (Scn) [2]; natural siderophores): not bound

CC(=O)N(O)CCCCCNC(=O)CCC(=O)N(O)CCCCCNC(=O)CCC(=O)N(O)CCCCCN [desferrioxamine B]
pM value (pM = -log[Fe^III]) [3]: 26.6

C[C@H]1OC(=O)[C@@H](NC(=O)CNC(=O)c2cccc(O)c2O)[C@@H](C)OC(=O)[C@@H](NC(=O)CNC(=O)c2cccc(O)c2O)[C@@H](C)OC(=O)[C@H]1NC(=O)CNC(=O)c1cccc(O)c1O [bacillibactin]
Binding by Scn in words (Siderocalin (Scn) [2]; apo siderophore): bound with high affinity
Binding by Scn in words (Siderocalin (Scn) [2]; natural siderophores): sequestered

O=C(N[C@H]1COC(=O)[C@@H](NC(=O)c2cc([C@@H]3O[C@H](CO)[C@@H](O)[C@H](O)[C@H]3O)cc(O)c2O)COC(=O)[C@@H](NC(=O)c2cc([C@@H]3O[C@H](CO)[C@@H](O)[C@H](O)[C@H]3O)cc(O)c2O)COC1=O)c1cccc(O)c1O [salmochelin-S4]
Binding by Scn in words (Siderocalin (Scn) [2]; natural siderophores): not bound

O=C(CC(O)(CC(=O)NCCCCNCCCNC(=O)c1ccc(O)c(O)c1)C(=O)O)NCCCCNCCCNC(=O)c1ccc(O)c(O)c1 [petrobactin]
Binding by Scn in words (Siderocalin (Scn) [2]): not bound
